Measured values taken from ChEMBL document CHEMBL5058577, “EUbOPEN Chemogenomics Library 2 (Multiplex)” (2022).

System: HEK-293T
Assay: Multiplex assay against HEK293T
Assay type: toxicity, cell-based
Settings: human
Procedure, shortened: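 Cells were classed with CellPathfinder machine-learning gating, first as Hoechst high-intensity objects or normal cells, then (normal cells) as healthy, pyknosed or fragmented nuclei, and finally (pyknosed cells) as mitotic or apoptotic. Staining of live cells at seeding used Hoechst33342, BioTracker Green Microtubule Cytoskeleton Dye, MitoTracker Red and Annexin V Alexa Fluor 680, with imaging on a CQ1 microscope at 37°C and 5% CO2 after compound addition. Tubulin, mitochondrial-mass and membrane-permeability phenotypes are per cents of healthy-nucleus cells.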

[1] = 12 h, 1 µM, compound concentration 1 uM, replicate 1
[2] = 12 h, 1 µM, compound concentration 1 uM, replicate 2
[3] = 12 h, 10 µM, compound concentration 10 uM, replicate 1
[4] = 12 h, 10 µM, compound concentration 10 uM, replicate 2
[5] = 24 h, 1 µM, compound concentration 1 uM, replicate 1
[6] = 24 h, 1 µM, compound concentration 1 uM, replicate 2
[7] = 24 h, 10 µM, compound concentration 10 uM, replicate 1
[8] = 24 h, 10 µM, compound concentration 10 uM, replicate 2
[9] = 48 h, 1 µM, compound concentration 1 uM, replicate 1
[10] = 48 h, 1 µM, compound concentration 1 uM, replicate 2
[11] = 48 h, 10 µM, compound concentration 10 uM, replicate 1
[12] = 48 h, 10 µM, compound concentration 10 uM, replicate 2

CN1C[C@H](C(=O)N[C@]2(C)O[C@@]3(O)[C@@H]4CCCN4C(=O)[C@H](Cc4ccccc4)N3C2=O)C[C@@H]2c3cccc4[nH]cc(c34)C[C@H]21.CS(=O)(=O)O [DIHYDROERGOTAMINE MESYLATE]
Population Apoptotic (%) [1]: 38% | Population Fragmented Nuclei (%) [1]: 6% | Population Healthy Nuclei (%) [1]: 84% | Population Hoechst High Intensity Objects (%) [1]: 5% | Population Membrane Permeable-Phenotype (%) [1]: 0% | Population Mitochondria Different-Phenotype (%) [1]: 41% | Population Mitotic Cells (%) [1]: 61% | Population Normal (%) [1]: 94% | Population Pyknosed Nuclei (%) [1]: 8% | Population Tubulin-Different-Phenotype (%) [1]: 26% | Total Cell Count [1]: 418 | Population Apoptotic (%) [2]: 46% | Population Fragmented Nuclei (%) [2]: 3% | Population Healthy Nuclei (%) [2]: 81% | Population Mitochondria Different-Phenotype (%) [2]: 65% | Population Mitotic Cells (%) [2]: 53% | Population Pyknosed Nuclei (%) [2]: 14% | Population Tubulin-Different-Phenotype (%) [2]: 17% | Total Cell Count [2]: 285 | Population Apoptotic (%) [3]: 31% | Population Fragmented Nuclei (%) [3]: 7% | Population Healthy Nuclei (%) [3]: 76% | Population Hoechst High Intensity Objects (%) [3]: 9% | Population Membrane Permeable-Phenotype (%) [3]: 0% | Population Mitochondria Different-Phenotype (%) [3]: 48% | Population Mitotic Cells (%) [3]: 68% | Population Normal (%) [3]: 90% | Population Pyknosed Nuclei (%) [3]: 15% | Population Tubulin-Different-Phenotype (%) [3]: 29% | Total Cell Count [3]: 403 | Population Apoptotic (%) [4]: 53% | Population Fragmented Nuclei (%) [4]: 5% | Population Healthy Nuclei (%) [4]: 80% | Population Hoechst High Intensity Objects (%) [4]: 11% | Population Mitochondria Different-Phenotype (%) [4]: 61% | Population Mitotic Cells (%) [4]: 46% | Population Normal (%) [4]: 88% | Population Pyknosed Nuclei (%) [4]: 13% | Population Tubulin-Different-Phenotype (%) [4]: 23% | Total Cell Count [4]: 435 | Population Apoptotic (%) [5]: 28% | Population Fragmented Nuclei (%) [5]: 9% | Population Healthy Nuclei (%) [5]: 80% | Population Hoechst High Intensity Objects (%) [5]: 4% | Population Membrane Permeable-Phenotype (%) [5]: 0% | Population Mitochondria Different-Phenotype (%) [5]: 28% | Population Mitotic Cells (%) [5]: 71% | Population Normal (%) [5]: 95% | Population Pyknosed Nuclei (%) [5]: 9% | Population Tubulin-Different-Phenotype (%) [5]: 20% | Total Cell Count [5]: 621 | Population Apoptotic (%) [6]: 51% | Population Fragmented Nuclei (%) [6]: 7% | Population Healthy Nuclei (%) [6]: 84% | Population Hoechst High Intensity Objects (%) [6]: 3% | Population Mitochondria Different-Phenotype (%) [6]: 41% | Population Mitotic Cells (%) [6]: 48% | Population Normal (%) [6]: 96% | Population Pyknosed Nuclei (%) [6]: 8% | Population Tubulin-Different-Phenotype (%) [6]: 12% | Total Cell Count [6]: 341 | Population Apoptotic (%) [7]: 27% | Population Fragmented Nuclei (%) [7]: 10% | Population Healthy Nuclei (%) [7]: 76% | Population Hoechst High Intensity Objects (%) [7]: 5% | Population Membrane Permeable-Phenotype (%) [7]: 0% | Population Mitochondria Different-Phenotype (%) [7]: 33% | Population Mitotic Cells (%) [7]: 72% | Population Normal (%) [7]: 94% | Population Pyknosed Nuclei (%) [7]: 13% | Population Tubulin-Different-Phenotype (%) [7]: 26% | Total Cell Count [7]: 480 | Population Apoptotic (%) [8]: 32% | Population Fragmented Nuclei (%) [8]: 9% | Population Healthy Nuclei (%) [8]: 84% | Population Hoechst High Intensity Objects (%) [8]: 6% | Population Mitochondria Different-Phenotype (%) [8]: 39% | Population Mitotic Cells (%) [8]: 67% | Population Normal (%) [8]: 93% | Population Pyknosed Nuclei (%) [8]: 6% | Population Tubulin-Different-Phenotype (%) [8]: 16% | Total Cell Count [8]: 567 | Population Apoptotic (%) [9]: 29% | Population Fragmented Nuclei (%) [9]: 14% | Population Healthy Nuclei (%) [9]: 78% | Population Hoechst High Intensity Objects (%) [9]: 2% | Population Membrane Permeable-Phenotype (%) [9]: 1% | Population Mitochondria Different-Phenotype (%) [9]: 17% | Population Mitotic Cells (%) [9]: 70% | Population Normal (%) [9]: 97% | Population Pyknosed Nuclei (%) [9]: 6% | Population Tubulin-Different-Phenotype (%) [9]: 11% | Total Cell Count [9]: 1011 | Population Apoptotic (%) [10]: 28% | Population Fragmented Nuclei (%) [10]: 12% | Population Healthy Nuclei (%) [10]: 82% | Population Membrane Permeable-Phenotype (%) [10]: 0% | Population Mitochondria Different-Phenotype (%) [10]: 23% | Population Mitotic Cells (%) [10]: 71% | Population Pyknosed Nuclei (%) [10]: 5% | Population Tubulin-Different-Phenotype (%) [10]: 9% | Total Cell Count [10]: 524 | Population Apoptotic (%) [11]: 22% | Population Fragmented Nuclei (%) [11]: 15% | Population Healthy Nuclei (%) [11]: 76% | Population Hoechst High Intensity Objects (%) [11]: 2% | Population Membrane Permeable-Phenotype (%) [11]: 0% | Population Mitochondria Different-Phenotype (%) [11]: 20% | Population Mitotic Cells (%) [11]: 77% | Population Normal (%) [11]: 97% | Population Pyknosed Nuclei (%) [11]: 7% | Population Tubulin-Different-Phenotype (%) [11]: 12% | Total Cell Count [11]: 778 | Population Apoptotic (%) [12]: 31% | Population Healthy Nuclei (%) [12]: 77% | Population Hoechst High Intensity Objects (%) [12]: 1% | Population Mitochondria Different-Phenotype (%) [12]: 21% | Population Mitotic Cells (%) [12]: 68% | Population Normal (%) [12]: 98% | Population Pyknosed Nuclei (%) [12]: 6% | Population Tubulin-Different-Phenotype (%) [12]: 11% | Total Cell Count [12]: 793

CSc1nc(NC2CCCC2)c([N+](=O)[O-])c(NC2CCCC2)n1 [GS-39783]
Population Apoptotic (%) [1]: 45% | Population Fragmented Nuclei (%) [1]: 11% | Population Healthy Nuclei (%) [1]: 74% | Population Hoechst High Intensity Objects (%) [1]: 8% | Population Membrane Permeable-Phenotype (%) [1]: 0% | Population Mitochondria Different-Phenotype (%) [1]: 41% | Population Mitotic Cells (%) [1]: 54% | Population Normal (%) [1]: 91% | Population Pyknosed Nuclei (%) [1]: 14% | Population Tubulin-Different-Phenotype (%) [1]: 30% | Total Cell Count [1]: 346 | Population Apoptotic (%) [2]: 40% | Population Fragmented Nuclei (%) [2]: 3% | Population Healthy Nuclei (%) [2]: 85% | Population Hoechst High Intensity Objects (%) [2]: 4% | Population Mitochondria Different-Phenotype (%) [2]: 68% | Population Mitotic Cells (%) [2]: 59% | Population Normal (%) [2]: 95% | Population Pyknosed Nuclei (%) [2]: 11% | Population Tubulin-Different-Phenotype (%) [2]: 27% | Total Cell Count [2]: 301 | Population Apoptotic (%) [3]: 29% | Population Fragmented Nuclei (%) [3]: 6% | Population Healthy Nuclei (%) [3]: 81% | Population Hoechst High Intensity Objects (%) [3]: 6% | Population Membrane Permeable-Phenotype (%) [3]: 0% | Population Mitochondria Different-Phenotype (%) [3]: 50% | Population Mitotic Cells (%) [3]: 70% | Population Normal (%) [3]: 93% | Population Pyknosed Nuclei (%) [3]: 12% | Population Tubulin-Different-Phenotype (%) [3]: 40% | Total Cell Count [3]: 449 | Population Apoptotic (%) [4]: 40% | Population Fragmented Nuclei (%) [4]: 5% | Population Healthy Nuclei (%) [4]: 84% | Population Hoechst High Intensity Objects (%) [4]: 5% | Population Mitochondria Different-Phenotype (%) [4]: 68% | Population Mitotic Cells (%) [4]: 60% | Population Normal (%) [4]: 94% | Population Pyknosed Nuclei (%) [4]: 10% | Population Tubulin-Different-Phenotype (%) [4]: 29% | Total Cell Count [4]: 406 | Population Apoptotic (%) [5]: 30% | Population Fragmented Nuclei (%) [5]: 12% | Population Healthy Nuclei (%) [5]: 76% | Population Hoechst High Intensity Objects (%) [5]: 7% | Population Membrane Permeable-Phenotype (%) [5]: 0% | Population Mitochondria Different-Phenotype (%) [5]: 25% | Population Mitotic Cells (%) [5]: 69% | Population Normal (%) [5]: 92% | Population Pyknosed Nuclei (%) [5]: 11% | Population Tubulin-Different-Phenotype (%) [5]: 19% | Total Cell Count [5]: 492 | Population Apoptotic (%) [6]: 38% | Population Fragmented Nuclei (%) [6]: 7% | Population Healthy Nuclei (%) [6]: 84% | Population Hoechst High Intensity Objects (%) [6]: 8% | Population Mitochondria Different-Phenotype (%) [6]: 51% | Population Mitotic Cells (%) [6]: 61% | Population Normal (%) [6]: 91% | Population Pyknosed Nuclei (%) [6]: 7% | Total Cell Count [6]: 360 | Population Apoptotic (%) [7]: 27% | Population Fragmented Nuclei (%) [7]: 11% | Population Healthy Nuclei (%) [7]: 78% | Population Hoechst High Intensity Objects (%) [7]: 5% | Population Membrane Permeable-Phenotype (%) [7]: 1% | Population Mitochondria Different-Phenotype (%) [7]: 30% | Population Mitotic Cells (%) [7]: 72% | Population Normal (%) [7]: 94% | Population Pyknosed Nuclei (%) [7]: 10% | Population Tubulin-Different-Phenotype (%) [7]: 30% | Total Cell Count [7]: 553 | Population Apoptotic (%) [8]: 37% | Population Fragmented Nuclei (%) [8]: 8% | Population Healthy Nuclei (%) [8]: 83% | Population Hoechst High Intensity Objects (%) [8]: 6% | Population Membrane Permeable-Phenotype (%) [8]: 0% | Population Mitochondria Different-Phenotype (%) [8]: 52% | Population Mitotic Cells (%) [8]: 62% | Population Normal (%) [8]: 93% | Population Pyknosed Nuclei (%) [8]: 7% | Population Tubulin-Different-Phenotype (%) [8]: 28% | Total Cell Count [8]: 474 | Population Apoptotic (%) [9]: 35% | Population Fragmented Nuclei (%) [9]: 15% | Population Healthy Nuclei (%) [9]: 74% | Population Hoechst High Intensity Objects (%) [9]: 3% | Population Membrane Permeable-Phenotype (%) [9]: 1% | Population Mitochondria Different-Phenotype (%) [9]: 22% | Population Mitotic Cells (%) [9]: 64% | Population Normal (%) [9]: 96% | Population Pyknosed Nuclei (%) [9]: 9% | Population Tubulin-Different-Phenotype (%) [9]: 22% | Total Cell Count [9]: 775 | Population Apoptotic (%) [10]: 30% | Population Fragmented Nuclei (%) [10]: 13% | Population Healthy Nuclei (%) [10]: 77% | Population Hoechst High Intensity Objects (%) [10]: 6% | Population Membrane Permeable-Phenotype (%) [10]: 0% | Population Mitochondria Different-Phenotype (%) [10]: 32% | Population Mitotic Cells (%) [10]: 69% | Population Normal (%) [10]: 93% | Population Pyknosed Nuclei (%) [10]: 8% | Population Tubulin-Different-Phenotype (%) [10]: 24% | Total Cell Count [10]: 505 | Population Apoptotic (%) [11]: 17% | Population Fragmented Nuclei (%) [11]: 14% | Population Healthy Nuclei (%) [11]: 78% | Population Hoechst High Intensity Objects (%) [11]: 3% | Population Membrane Permeable-Phenotype (%) [11]: 1% | Population Mitochondria Different-Phenotype (%) [11]: 27% | Population Mitotic Cells (%) [11]: 82% | Population Normal (%) [11]: 96% | Population Pyknosed Nuclei (%) [11]: 7% | Population Tubulin-Different-Phenotype (%) [11]: 21% | Total Cell Count [11]: 856 | Population Apoptotic (%) [12]: 30% | Population Fragmented Nuclei (%) [12]: 13% | Population Healthy Nuclei (%) [12]: 77% | Population Hoechst High Intensity Objects (%) [12]: 5% | Population Membrane Permeable-Phenotype (%) [12]: 0% | Population Mitochondria Different-Phenotype (%) [12]: 35% | Population Mitotic Cells (%) [12]: 69% | Population Normal (%) [12]: 94% | Population Pyknosed Nuclei (%) [12]: 8% | Total Cell Count [12]: 647
